Scp1 inh: Scp-1 phosphatase inhibitors, primary screen, biochemical, colorimetric, uHTS; Carboxy-terminal domain RNA polymerase II polypeptide A small phosphatase 1 (Homo …; inhibition, % at 20 µM; 0.88% of 340,000 active; Recombinant Scp1, phosphopeptide, malachite green phosphate absorbance;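 active = inhibition above about 50% at 20 µM, limit read from the data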
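System: SCP-1 catalytic domain; Reagent: Phospho 17-mer peptide substrate; Doses: one concentration, 20 µM, with 1.0% DMSO; Incubation: 45 min room-temperature reaction, 5 min colour, 30 min stabiliser; Signal: Phosphate-binding colour reagent, absorbance read at 630 nm.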
STEP block: STEP phosphatase inhibitors, primary screen, biochemical, fluorescence intensity, uHTS. Tyrosine-protein phosphatase non-receptor type 5 (Homo sapiens), P54829. recombinant STEP, OMFP fluorogenic substrate. inhibition, % at 20 µM. 0.25% of 360,000 active;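 active = inhibition at 20 µM, scaled per plate between control wells, above about 37%, limit read from the data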
Target sequence (P54829 whole entry, looked up): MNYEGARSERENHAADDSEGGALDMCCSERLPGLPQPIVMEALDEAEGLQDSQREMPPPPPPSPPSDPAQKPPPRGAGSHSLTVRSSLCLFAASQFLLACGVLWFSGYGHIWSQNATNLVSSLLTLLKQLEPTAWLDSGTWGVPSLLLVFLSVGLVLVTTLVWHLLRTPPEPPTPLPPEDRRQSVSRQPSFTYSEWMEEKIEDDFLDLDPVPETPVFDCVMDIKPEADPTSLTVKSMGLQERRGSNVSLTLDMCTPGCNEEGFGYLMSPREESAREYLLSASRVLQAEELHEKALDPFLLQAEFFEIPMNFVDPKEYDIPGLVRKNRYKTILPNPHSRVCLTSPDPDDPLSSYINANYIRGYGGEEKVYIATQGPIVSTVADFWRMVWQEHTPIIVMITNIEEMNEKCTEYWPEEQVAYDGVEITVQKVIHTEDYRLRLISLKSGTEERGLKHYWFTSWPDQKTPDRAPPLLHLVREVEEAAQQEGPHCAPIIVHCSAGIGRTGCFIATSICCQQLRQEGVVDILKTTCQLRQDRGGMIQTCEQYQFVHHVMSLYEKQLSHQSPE
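medium = Bis-Tris buffer pH 6.0, 2.5 mM DTT, 0.005% Tween 20 | test system = STEP (striatal-enriched tyrosine phosphatase) enzyme, cell-free | measure = normalized % inhibition | compound dosing = 20 µM, 1% DMSO | also added = 25 µM OMFP | schedule = reaction 20 min, ambient temperature | measured by = fluorescence read at 480 nm ex / 540 nm em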
LMPTP block: LMPTP phosphatase inhibitors, primary screen, biochemical, fluorescence intensity, uHTS. Low molecular weight phosphotyrosine protein phosphatase (Homo sapiens), P24666. recombinant LMPTP-A, OMFP fluorogenic substrate. inhibition, % at 20 µM. 0.22% of 360,000 active. AID 651560, 2012;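 active = compounds that cut the enzyme signal by at least half of the control window in the single-dose screen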
Target sequence (P24666 whole entry, looked up): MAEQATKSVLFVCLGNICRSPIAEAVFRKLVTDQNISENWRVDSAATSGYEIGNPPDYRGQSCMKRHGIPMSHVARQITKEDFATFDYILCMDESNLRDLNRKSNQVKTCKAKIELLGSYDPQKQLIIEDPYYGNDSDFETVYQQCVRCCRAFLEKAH
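Test system: LMPTP-A phosphatase enzyme. Amount: LMPTP-A at 0.625 nM final in the reaction. Reagent: OMFP substrate, 400 µM final. Times: 50 min at room temperature. Signal: endpoint fluorescence intensity from OMFP dephosphorylation. Read-out basis: % inhibition. Benchmarks: no-enzyme and uninhibited controls.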
SUMO1-SIM PPI: modulators of SUMO1 protein-protein interactions, primary screen, biochemical, uHTS; Small ubiquitin-related modifier 1 (Homo sapiens), P63165; SUMO1 binding to a labelled peptide, TR-FRET, 1 h; 0.33% of 360,000 active; inhibition, % at 20 µM; in the data active = inhibition above about 37%
FAS-TE inh: FAS thioesterase domain inhibitors, primary screen, biochemical, fluorescence intensity, uHTS; Fatty acid synthase (Homo sapiens), P49327; recombinant FAS-TE, OMFH fluorogenic substrate, fluorescence endpoint; inhibition, % at 15 µM; 0.67% of 360,000 active;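 active = compounds whose normalised, plate-corrected inhibition of enzyme fluorescence in the single-dose primary screen is 50% or more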
Scp-1 conf: Scp-1 phosphatase inhibitors, retest, confirmation, biochemical, colorimetric, single concentration; inhibition, % at 20 µM; shares compounds with Scp1 inh; recombinant SCP-1 catalytic domain, phosphate release, malachite green absorbance; 61% of 2,500 active; AID 540281, 2011
MG interference: colorimetric readout interference by compounds, confirmation, artefact control for Scp-1 inhibitor project, biochemical, single concentration | apparent inhibition (interference), % at 20 µM | 2,500 tested, under 10 active | Colorimetric interference counterscreen, malachite green absorbance 630 nm | shares compounds with Scp1 inh | AID 540313, 2011;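 note: compounds added after enzyme reaction finished so only phosphate colour detection is probed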
Scp-1 Tm shift: Scp-1 binding by thermal shift, confirmation, orthogonal assay for Scp-1 inhibitor project, biophysical, differential scanning fluorimetry | shares compounds with Scp1 inh | Recombinant SCP1, Sypro Orange thermal shift Tm | thermal shift relative to vanadate control, % at 40 µM | 25% of 1,500 active | AID 540329, 2011;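 active = substances whose mean melting-temperature shift, as a percentage of the reference inhibitor's shift, reaches about 5.3%, limit read from the data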
Numbers stand for hits; - = inactive; . = no result shown. Shown are actives, neighbours in structure and some others; about 1.9% of the full set was active somewhere.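 Rule for the calls, unless noted: active = inhibition of at least 30% at 20 µM; inactive = the rest.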

SMILES | Scp1 inh | STEP block | LMPTP block | SUMO1-SIM PPI | FAS-TE inh | Scp-1 conf | MG interference | others
Cc1cc2c(cc1S(=O)(=O)Nc1ccc(F)cc1)n(C)c(=O)c(=O)n2C | - | - | - | - | - | . | .
CCOc1ccccc1NC(=O)Cn1cnc2c(nnn2-c2cccc(OC)c2)c1=O | 71 | - | - | - | - | 58 | - | Scp-1 Tm shift=-
CCOc1cc(/C=N/Nc2ccccc2Cl)ccc1OCC(=O)O | 54 | - | - | - | - | - | -
O=C(O)c1ccc(-n2cc(-c3cc4ccccc4oc3=O)[nH]c2=S)cc1 | 84 | - | - | - | - | 61 | - | Scp-1 Tm shift=-
COC(=O)Cn1c(=NC(=O)c2sc3ccccc3c2Cl)sc2cc(S(N)(=O)=O)ccc21 | - | - | - | - | - | . | .
O=C(N/N=C/c1ccc(Cl)cc1)c1cc2c(s1)-c1ccccc1CC2 | 101 | - | - | - | - | 64 | - | Scp-1 Tm shift=-
Cc1ccc(S(=O)(=O)OCC(=O)Nc2ccc(C(=O)O)c(O)c2)cc1 | 64 | - | - | - | - | 48 | - | Scp-1 Tm shift=7.6
CC(=O)N1CCOc2ccc(S(=O)(=O)NCc3ccc(C)cc3)cc21 | - | - | - | - | - | . | .
Cn1cccc/c1=N\c1cccc[n+]1C | 107 | - | - | - | - | - | -
O=Cc1ccc(-c2nc3ccccc3s2)o1 | - | - | - | - | - | . | .
COc1ccc(NC(=O)/C(C#N)=C\c2ccc(Br)o2)cc1 | 94 | - | - | - | - | 58 | - | Scp-1 Tm shift=-
O=C(CSc1nc2c(sc3ccccc32)c(=O)n1CCO)NCc1ccco1 | 74 | - | - | - | - | 64 | - | Scp-1 Tm shift=-
Cc1cccn2c(=O)c(/C=C(\C#N)C(=O)NCc3ccco3)c(N3CCOCC3)nc12 | - | - | - | - | - | . | .
Cc1ccc(OCC(=O)N/N=C\c2ccc(O)c([N+](=O)[O-])c2)c([N+](=O)[O-])c1 | 67 | - | - | - | - | 42 | - | Scp-1 Tm shift=9.8
CC(=O)Nc1ccc(S(=O)(=O)N/N=C/c2ccc(C)o2)cc1 | 67 | - | - | - | - | - | -
Cc1ccc(/C=N\NC(=O)COc2ccc(C)cc2[N+](=O)[O-])cc1 | - | - | - | - | - | . | .
C=CCn1c(SCc2c(C)noc2C)nc2cc(C(=O)O)ccc2c1=O | - | - | - | - | - | . | .
COc1ccc(O)c(/C=N/NC(=O)c2c(C)nnn2-c2nonc2N)c1 | 100 | 68 | - | - | - | 86 | - | Scp-1 Tm shift=-
Fc1ccc2cnc(-c3ccccc3)c(-c3cc(C(F)(F)F)cc(C(F)(F)F)c3)c2c1 | 58 | - | - | - | - | - | -
Cc1noc(C)c1-c1ccc(C(=O)Nc2cccc(C(F)(F)F)c2)c2occc12 | . | - | - | - | - | . | .
Cc1ccc(S(=O)(=O)N2[C@H](CC(=O)c3cccc4ccccc34)OC[C@@H]2C)cc1 | . | . | - | - | . | . | .
C[C@@H]1CN([C@@H](C)CO)C(=O)c2ccccc2-c2ccccc2CO[C@@H]1CN(C)S(=O)(=O)c1ccc(C(F)(F)F)cc1 | . | - | - | - | - | . | .
O=C1C(Cc2ccccc2)Nc2ncnc(N3CCCCC3)c2N1Cc1ccc(Cl)cc1 (configuration not stated) | - | - | - | - | - | . | .
COc1ccc(CSCC(=O)N/N=C/c2ccc(OCC(=O)N3CCCCC3)cc2)cc1 | - | - | - | - | - | . | .
COC(=O)[C@]12CCCCC=C1N(Cc1ccc3c(c1)OCO3)C(=O)[C@H](CC(=O)N1CCN(C(=O)C3CC3)CC1)C2 | . | . | - | - | . | . | .
SMILES | Scp1 inh | STEP block | LMPTP block | SUMO1-SIM PPI | FAS-TE inh | Scp-1 conf | MG interference | others
C[C@H](CO)N1C[C@H](C)[C@@H](CN(C)Cc2ccc(Oc3ccccc3)cc2)Oc2c(NS(=O)(=O)c3cn(C)cn3)cccc2C1=O | 50 | - | - | - | - | - | -
C=CCOc1ccc(/C=C\c2nc(O)c([N+](=O)[O-])c(=O)[nH]2)cc1OCC | 99 | - | - | - | - | 45 | - | Scp-1 Tm shift=-
CC(C)Cn1c(N)c(C(=O)COC(=O)c2cc(S(=O)(=O)N3CCOCC3)ccc2Br)c(=O)n(C)c1=O | - | - | - | - | - | . | .
COc1ccc(C(C)(O)c2nc(-c3cccc(C(F)(F)F)c3)cs2)cc1 (configuration not stated) | . | - | - | - | - | . | .
CC1CCCCN1CCNC(=O)C1CC(=O)N(c2ccc(F)c(Cl)c2)C1 (configuration not stated) | - | - | - | - | - | . | .
O=C(Cc1ccccc1)N/N=C/c1ccc(OCC(=O)Nc2ccccc2)cc1 | 82 | - | - | - | - | 44 | - | Scp-1 Tm shift=-
Cc1cc(CNC(=O)COC(=O)Cn2[nH]c(=O)c3ccccc3c2=O)cc(C)c1O | - | - | - | - | - | . | .
C/C=C\C(=O)Nc1cccc(C2=NOC3(C2)C[C@@H](C(N)=O)N(C(=O)COc2ccc(Cl)cc2)C3)c1 (some centres not stated) | - | - | - | - | - | . | .
Cn1c(=O)cc(OCC(=O)NCCc2ccc(Cl)cc2)c2ccccc21 | - | - | - | - | - | . | .
Cc1cc2ccccc2n2c(SCC(=O)Nc3ccc(S(=O)(=O)N4CCC(C)CC4)cc3)nnc12 | - | - | - | - | - | . | .
CCC(Oc1ccccc1)C(=O)Nc1nc2c(s1)C(=O)CC(C)(C)C2 (configuration not stated) | - | - | - | - | - | - | -
Cc1cc(C)c(S(=O)(=O)c2ccc(Cl)cc2)c(Cl)n1 | - | - | - | - | - | . | .
COc1ccc(Nc2nnc(-c3ccncc3)s2)cc1Cl | 94 | 61 | 64 | 93 | - | 68 | - | Scp-1 Tm shift=-
CC(C)N(C(=O)CSc1nnc(-c2ccc3c(c2)OCO3)n1C)C(C)C | 55 | - | - | - | - | - | -
CCc1nnc(NC(=O)CSc2nnc3scc(-c4ccc(C)cc4)n23)s1 | - | - | - | - | - | . | .
CC(C)CC(=O)NC(NC(=O)CC(C)C)c1cccc([N+](=O)[O-])c1 | - | - | - | - | - | . | .
NNC(=O)c1ccc(S(=O)(=O)N2CCc3ccccc32)cc1 | - | - | - | - | - | . | .
N=c1c(S(=O)(=O)c2ccc(Cl)cc2)cc2c(=O)n3ccccc3nc2n1Cc1ccco1 | 52 | - | - | - | - | - | -
NC(=O)c1ccc(NC(=O)COC(=O)/C=C/c2ccc(Br)o2)cc1 | 74 | - | - | 62 | - | 68 | - | Scp-1 Tm shift=-

Assay outcomes as filed in PubChem BioAssay.
